Legend:
[1] = system: L1210; assay: Compound level in L1210 cells after 48 hours of incubation at initial concentration of 500 uM is expressed as nmol/10e6 cells; format: functional, Mus musculus; parameters: unit: nmol/10^6 cells
[2] = system: L1210; assay: Compound was evaluated for its impact on spermine levels after 48 hr at concentration 500 uM; format: functional, Mus musculus
[3] = system: L1210; assay: Compound was evaluated for its impact on spermidine levels after 48 hr at concentration 100 uM; format: functional, Mus musculus
[4] = system: L1210; assay: Compound was evaluated for its impact on spermidine levels after 48 hr at concentration 500 uM; format: functional, Mus musculus
[5] = system: L1210; assay: Compound was evaluated for its impact on spermine levels after 48 hr at concentration 100 uM; format: functional, Mus musculus
[6] = system: L1210; assay: Compound was evaluated for its impact on putrescine (Put) levels after 48 hr at concentration 500 uM; format: functional, Mus musculus
[7] = system: L1210; assay: Inhibition of radiolabeled spermidine uptake into L1210 cells in vitro.; format: functional, cell-based, Mus musculus
[8] = system: L1210; assay: Compound level in L1210 cells after 48 hours of incubation at initial concentration of 100 uM is expressed as nmol/10e6 cells; format: functional, Mus musculus; parameters: unit: nmol/10^6 cells
[9] = system: L1210; assay: Compound was evaluated for its impact on putrescine (Put) levels after 48 hr at concentration 100 uM; format: functional, Mus musculus
[10] = system: L1210; assay: In vitro inhibition of L1210 growth after 48 hours.; format: functional, cell-based; conditions: Mus musculus, L1210, 48 h
In short: (§1)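 Log-phase L1210 cultures (0.5–1.0 × 10^5 cells/mL) treated with analogue diluted in sterile water and filter-sterilized. After 48 h, cells were reseeded and grown a further 48 h for the 96 h point. Cells counted by Coulter counter. % growth = (treated − inoculum)/(untreated − inoculum) × 100.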

[11] = system: L1210; assay: In vitro inhibition of L1210 growth after 96 hours.; format: functional, cell-based; conditions: Mus musculus, L1210, 96 h; in short: as §1
[12] = target: T1, Ornithine decarboxylase (Mus musculus) (UniProt P00860); assay: Inhibition of ornithine decarboxylase (ODC) activity; format: functional; parameters: concentration or dose not given beside the values
T1 sequence (whole entry): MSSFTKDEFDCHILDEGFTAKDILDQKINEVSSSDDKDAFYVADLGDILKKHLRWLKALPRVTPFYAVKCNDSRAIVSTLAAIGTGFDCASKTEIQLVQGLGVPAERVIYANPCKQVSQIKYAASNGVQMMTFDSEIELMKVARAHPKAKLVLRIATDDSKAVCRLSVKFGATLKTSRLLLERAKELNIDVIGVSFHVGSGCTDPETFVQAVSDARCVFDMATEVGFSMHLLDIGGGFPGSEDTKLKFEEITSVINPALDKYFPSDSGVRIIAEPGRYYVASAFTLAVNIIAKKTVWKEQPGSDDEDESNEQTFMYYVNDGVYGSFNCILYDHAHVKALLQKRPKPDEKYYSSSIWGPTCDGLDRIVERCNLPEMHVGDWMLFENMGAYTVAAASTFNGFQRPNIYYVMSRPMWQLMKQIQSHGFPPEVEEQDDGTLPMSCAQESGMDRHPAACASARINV

[13] = target: T2, S-adenosylmethionine decarboxylase proenzyme 1 (Mus musculus) (UniProt P0DMN7); assay: Inhibition of S-Adenosyl-methionine decarboxylase (AdoMetDC) activity; format: functional; parameters: concentration or dose not given beside the values
T2 sequence (whole entry): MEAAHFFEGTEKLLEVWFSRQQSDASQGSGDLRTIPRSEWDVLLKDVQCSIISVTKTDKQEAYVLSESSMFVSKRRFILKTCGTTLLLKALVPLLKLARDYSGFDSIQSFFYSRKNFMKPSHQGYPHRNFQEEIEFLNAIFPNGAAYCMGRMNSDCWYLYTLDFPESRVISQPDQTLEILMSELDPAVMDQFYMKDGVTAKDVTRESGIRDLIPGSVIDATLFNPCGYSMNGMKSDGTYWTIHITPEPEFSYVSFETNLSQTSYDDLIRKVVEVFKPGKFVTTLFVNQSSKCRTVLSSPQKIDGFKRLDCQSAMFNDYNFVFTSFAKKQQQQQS

[14] = target: Spermidine/spermine N(1)-acetyltransferase (SAT) (Mus musculus) (UniProt Q6P8J2+P48026); assay: […] spermidine/spermine N1-Acetyltransferase (SSAT) activity; format: functional; parameters: concentration or dose not given beside the values
[15] = system: S-adenosylmethionine decarboxylase (Mus musculus); assay: Effect of compound on S-Adenosyl-methionine decarboxylase (AdoMetDC) activity expressed as percent of untreated control for (AdoMetDC) (1 uM at 6 hr)
[16] = target: T1, Ornithine decarboxylase (Mus musculus); assay: Effect of compound on ornithine decarboxylase (ODC)activity expressed as percent of untreated control for ODC (1 uM at 4 h(or 48h))
In short: (§2)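 L1210 cells exposed to 1 μM analogue for 4 h, or for 48 h in some cases. ODC activity measured as 14CO2 released from [14C]carboxyl-labeled L-ornithine and expressed as % of untreated control.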

[17] = system: L1210; assay: Compound was evaluated for its impact on spermidine levels after 48 hr at concentration 0.3 uM; format: functional, Mus musculus
In short: (§3)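 L1210 suspension cultures were grown in RPMI-1640 with 10% NuSerum, 2% HEPES-MOPS and 1 mM aminoguanidine (37 °C, 5% CO2). Log-phase cells were treated for 48 h, then washed twice in cold RPMI-1640 and pelleted. Pellets were extracted with 0.6 N perchloric acid, and supernatants were held at −20 °C until HPLC. Polyamine levels are given as % of untreated controls.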

[18] = system: L1210; assay: Compound was evaluated for its impact on spermidine levels after 48 hr at concentration 1.5 uM; format: functional, Mus musculus; in short: as §3
[19] = system: L1210; assay: (§4) Compound was evaluated for its impact on spermine levels uM; format: functional, Mus musculus
[20] = system: L1210; assay: as §4; format: functional, Mus musculus; remark: listed apart in the source
[21] = system: L1210; assay: Compound was evaluated for its impact on putrescine (Put) levels after 48 hr at concentration 0.3 uM; format: functional, Mus musculus; in short: as §3
[22] = system: L1210; assay: Compound level in L1210 cells after 48 hours of incubation at initial concentration of 0.3 uM is expressed as nmol/10e6 cells; format: functional, Mus musculus
In short: (§5)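 Murine L1210 leukemia cells were kept in logarithmic growth as a suspension in RPMI-1640 with 10% NuSerum, 2% HEPES-MOPS buffer and 1 mM aminoguanidine, at 37 °C under 5% CO2. Log-phase cells were exposed to the analogue for 48 h. Intracellular analogue content is reported per 10^6 cells.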

[23] = system: L1210; assay: Compound level in L1210 cells after 48 hours of incubation at initial concentration of 1.5 uM is expressed as nmol/10e6 cells; format: functional, Mus musculus; in short: as §5
[24] = system: L1210; assay: Compound was evaluated for its impact on putrescine (Put) levels after 48 hr at concentration 1.5 uM; format: functional, Mus musculus; in short: as §3
[25] = system: L1210; assay: Compound level in L1210 cells after 48 hours of incubation at initial concentration of 5 uM is expressed as nmol/10e6 cells; format: functional, Mus musculus; in short: as §5
[26] = system: L1210; assay: Compound was evaluated for its impact on spermine levels after 48 hr at concentration 5 uM; format: functional, Mus musculus
In short: (§6)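 Murine L1210 leukemia cells in log-phase suspension (RPMI-1640, 10% NuSerum, 2% HEPES-MOPS, 1 mM aminoguanidine, 37 °C, 5% CO2) exposed to analogue for 48 h. Cells washed twice in cold RPMI-1640, extracted with 0.6 N perchloric acid, and polyamines quantified by HPLC. Spermine is reported as % of untreated control.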

[27] = system: L1210; assay: Compound was evaluated for its impact on spermidine levels after 48 hr at concentration 1 uM; format: functional, Mus musculus; in short: as §3
[28] = system: L1210; assay: Compound was evaluated for its impact on spermidine levels after 48 hr at concentration 5 uM; format: functional, Mus musculus; in short: as §3
[29] = system: L1210; assay: Compound was evaluated for its impact on spermine levels after 48 hr at concentration 1 uM; format: functional, Mus musculus; in short: as §6
[30] = system: L1210; assay: Compound was evaluated for its impact on putrescine (Put) levels after 48 hr at concentration 5 uM; format: functional, Mus musculus; in short: as §3
[31] = system: L1210; assay: Compound level in L1210 cells after 48 hours of incubation at initial concentration of 1 uM is expressed as nmol/10e6 cells; format: functional, Mus musculus; in short: as §5
[32] = system: L1210; assay: Compound was evaluated for its impact on putrescine (Put) levels after 48 hr at concentration 1 uM; format: functional, Mus musculus; in short: as §3
[33] = target: T1, Ornithine decarboxylase (Mus musculus); assay: Effect of compound on ornithine decarboxylase (ODC) activity expressed as percent of untreated control for ODC (1 uM at 4 h(or 48h)); in short: as §2

Chain of Spermidine/spermine N(1)-acetyltransferase (SAT) (Mus musculus) (P48026 whole entry, looked up): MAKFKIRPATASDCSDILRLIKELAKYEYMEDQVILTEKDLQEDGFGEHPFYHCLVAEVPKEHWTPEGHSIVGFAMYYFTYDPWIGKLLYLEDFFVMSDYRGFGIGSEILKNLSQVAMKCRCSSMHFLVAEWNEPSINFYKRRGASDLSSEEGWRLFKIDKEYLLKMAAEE
Chain of Spermidine/spermine N(1)-acetyltransferase (SAT) (Mus musculus) (Q6P8J2 whole entry, looked up): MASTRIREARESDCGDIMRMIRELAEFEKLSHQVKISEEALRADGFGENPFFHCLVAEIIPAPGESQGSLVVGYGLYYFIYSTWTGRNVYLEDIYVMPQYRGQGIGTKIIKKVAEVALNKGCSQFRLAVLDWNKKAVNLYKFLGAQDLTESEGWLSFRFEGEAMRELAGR

| SMILES | Activity [1] | Polyamine [2] [%] | Polyamine [3] [%] | Polyamine [4] [%] | Polyamine [5] [%] | Polyamine [6] [%] | Ki [7] [µM] | Activity [8] | Polyamine [9] [%] | IC50 [10] [nM] | IC50 [11] [nM] | Activity [12] [%] | Activity [13] [%] | Activity [14] [%] | Activity [15] [%] | also measured |
| --- | --- | --- | --- | --- | --- | --- | --- | --- | --- | --- | --- | --- | --- | --- | --- | --- |
| CNCCCCNCCCCNCCCCNC | 1.03 | 27 | 0 | 0 | 30 | 0 | 0.97 | 1.49 | 0 | > 100000 | 320 | 4 | 45 | 140 | – | – |
| CC(C)(C)NCCCCNCCCCNCCCCNC(C)(C)C | – | 72 | 85 | 58 | 94 | 55 | 56 | – | 83 | > 100000 | 3000 | 100 | – | – | 100 | – |
| CCNCCCNCCCCNCCCN | – | – | – | – | – | – | – | – | – | – | – | – | 27 | 150 | – | Activity [16]: 10% |
| CCNCCCNCCCNCCCN | 1.72 | 11 | 5 | 2 | 11 | 0 | 7.7 | 1.69 | 0 | > 100000 | 2500 | 5 | 33 | 410 | – | – |
| CCNCCCCNCCCCCNCCCCNCC | – | – | – | – | – | – | 6 | – | – | 300 | 35 | 20 | – | 120 | 39 | Polyamine [17]: 61%; Polyamine [18]: 5%; Polyamine [19]: 70%; Polyamine [20]: 31%; Polyamine [21]: 44%; Activity [22]: 0.26; Activity [23]: 0.72; Polyamine [24]: 0% |
| CCNCCCCNCCCNCCCCNCC | – | – | – | – | – | – | 4 | – | – | 1000 | 180 | – | 28 | 120 | – | Activity [25]: 1.5; Polyamine [26]: 27%; Polyamine [27]: 41%; Polyamine [28]: 0%; Polyamine [29]: 52%; Polyamine [30]: 0%; Activity [31]: 0.76; Polyamine [32]: 81%; Activity [33]: 5% |
